Substitutions are numbered along the chain they refer to.
Columns and labels:
Conditions in all cases: stereoisomer not certain
OR2B3 (Homo sapiens) = target: T1, OR2B3 (Homo sapiens) (UniProt O76000)
T1 sequence (whole entry): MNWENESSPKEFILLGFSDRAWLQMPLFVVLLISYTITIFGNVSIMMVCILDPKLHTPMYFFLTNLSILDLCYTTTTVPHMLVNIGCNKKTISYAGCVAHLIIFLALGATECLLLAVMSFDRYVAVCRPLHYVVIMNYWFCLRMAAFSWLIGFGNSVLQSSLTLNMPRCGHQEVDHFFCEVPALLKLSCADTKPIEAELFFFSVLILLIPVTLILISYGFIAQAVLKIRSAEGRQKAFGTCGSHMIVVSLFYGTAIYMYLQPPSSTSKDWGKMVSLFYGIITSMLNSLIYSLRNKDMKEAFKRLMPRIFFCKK
How it was run: (§1)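 Transient luciferase assays in mammalian cell lines were common, though methods varied by source. The values come from published papers and their supplementary material, with extra details from the original authors when needed. Responsive refers to a measured signal the original authors judged statistically different from baseline, and non-responsive (inactive) to the remainder.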

OR2A7 = tested on: T2, OR2A7
T2 sequence (whole entry): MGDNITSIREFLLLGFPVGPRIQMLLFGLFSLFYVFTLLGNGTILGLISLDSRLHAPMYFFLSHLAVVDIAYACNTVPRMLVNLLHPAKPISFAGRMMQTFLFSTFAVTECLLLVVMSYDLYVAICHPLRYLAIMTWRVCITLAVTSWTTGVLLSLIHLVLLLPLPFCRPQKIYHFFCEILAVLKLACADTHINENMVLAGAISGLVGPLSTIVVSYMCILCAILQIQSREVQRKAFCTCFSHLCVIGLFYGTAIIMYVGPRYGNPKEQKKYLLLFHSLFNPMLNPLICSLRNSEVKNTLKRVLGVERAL
How it was run: as §1

OR2AE1 (Homo sapiens) = target: T3, OR2AE1 (Homo sapiens) (UniProt Q8NHA4)
T3 sequence (whole entry): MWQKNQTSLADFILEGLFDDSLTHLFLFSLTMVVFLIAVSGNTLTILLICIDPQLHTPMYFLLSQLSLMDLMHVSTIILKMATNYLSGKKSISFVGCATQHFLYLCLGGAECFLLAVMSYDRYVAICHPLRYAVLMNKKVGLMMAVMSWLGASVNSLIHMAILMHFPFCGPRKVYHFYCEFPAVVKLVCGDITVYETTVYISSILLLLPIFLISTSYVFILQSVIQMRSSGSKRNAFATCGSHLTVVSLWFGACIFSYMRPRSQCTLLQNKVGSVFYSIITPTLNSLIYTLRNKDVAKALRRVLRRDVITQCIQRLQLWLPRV
How it was run: as §1

OR2AG1 (Homo sapiens) = target: T4, OR2AG1 (Homo sapiens) (UniProt Q9H205)
T4 sequence (whole entry): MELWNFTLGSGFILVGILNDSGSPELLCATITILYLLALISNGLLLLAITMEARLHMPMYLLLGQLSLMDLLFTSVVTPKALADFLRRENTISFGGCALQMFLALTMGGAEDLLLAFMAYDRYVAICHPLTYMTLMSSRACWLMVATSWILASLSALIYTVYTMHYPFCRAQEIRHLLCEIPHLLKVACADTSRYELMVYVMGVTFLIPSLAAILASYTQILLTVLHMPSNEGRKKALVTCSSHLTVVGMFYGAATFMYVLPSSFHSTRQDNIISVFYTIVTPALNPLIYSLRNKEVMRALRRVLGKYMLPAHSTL
How it was run: as §1

OR2AG2 (Homo sapiens) = target: T5, OR2AG2 (Homo sapiens) (UniProt A6NM03)
T5 sequence (whole entry): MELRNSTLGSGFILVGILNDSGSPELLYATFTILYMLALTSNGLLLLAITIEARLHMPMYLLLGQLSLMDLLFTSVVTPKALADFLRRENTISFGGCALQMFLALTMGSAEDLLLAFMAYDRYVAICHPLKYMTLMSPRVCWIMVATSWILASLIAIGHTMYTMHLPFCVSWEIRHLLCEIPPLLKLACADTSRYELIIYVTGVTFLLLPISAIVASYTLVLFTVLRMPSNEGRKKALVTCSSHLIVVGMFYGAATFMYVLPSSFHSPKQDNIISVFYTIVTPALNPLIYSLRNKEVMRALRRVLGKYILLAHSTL
How it was run: as §1

OR2AK2 (Homo sapiens) = target: T6, OR2AK2 (Homo sapiens) (UniProt Q8NG84)
T6 sequence (whole entry): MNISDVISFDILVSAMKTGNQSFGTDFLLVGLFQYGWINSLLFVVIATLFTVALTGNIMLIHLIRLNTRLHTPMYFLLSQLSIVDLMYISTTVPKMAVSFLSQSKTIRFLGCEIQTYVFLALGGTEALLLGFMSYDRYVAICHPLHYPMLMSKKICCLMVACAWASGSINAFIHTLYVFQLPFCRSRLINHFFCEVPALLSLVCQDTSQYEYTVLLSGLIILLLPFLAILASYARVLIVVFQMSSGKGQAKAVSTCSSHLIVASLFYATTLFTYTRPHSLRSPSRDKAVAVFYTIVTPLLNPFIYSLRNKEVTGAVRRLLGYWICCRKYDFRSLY
How it was run: as §1

OR2AP1 (Homo sapiens) = target: T7, OR2AP1 (Homo sapiens) (UniProt Q8NGE2)
T7 sequence (whole entry): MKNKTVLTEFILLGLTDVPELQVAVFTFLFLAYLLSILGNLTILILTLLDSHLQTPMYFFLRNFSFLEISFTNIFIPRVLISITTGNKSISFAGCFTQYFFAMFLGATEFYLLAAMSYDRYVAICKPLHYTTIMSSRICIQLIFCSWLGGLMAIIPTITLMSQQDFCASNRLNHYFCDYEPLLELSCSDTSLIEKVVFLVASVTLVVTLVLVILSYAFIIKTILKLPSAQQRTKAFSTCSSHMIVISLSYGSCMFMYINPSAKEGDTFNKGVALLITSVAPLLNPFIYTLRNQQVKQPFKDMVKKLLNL
How it was run: as §1

OR2AT4 (Homo sapiens) = target: T8, OR2AT4 (Homo sapiens) (UniProt A6NND4)
T8 sequence (whole entry): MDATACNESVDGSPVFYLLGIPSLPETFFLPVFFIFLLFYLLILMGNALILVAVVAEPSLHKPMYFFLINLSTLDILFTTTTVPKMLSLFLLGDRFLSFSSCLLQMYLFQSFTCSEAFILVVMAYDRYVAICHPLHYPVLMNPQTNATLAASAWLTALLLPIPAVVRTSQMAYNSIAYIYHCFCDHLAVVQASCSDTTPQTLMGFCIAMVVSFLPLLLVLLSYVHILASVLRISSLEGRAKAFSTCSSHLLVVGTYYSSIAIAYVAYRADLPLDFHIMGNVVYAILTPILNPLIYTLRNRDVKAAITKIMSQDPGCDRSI
How it was run: as §1

OR2B11 (Homo sapiens) = target: T9, OR2B11 (Homo sapiens) (UniProt Q5JQS5)
T9 sequence (whole entry): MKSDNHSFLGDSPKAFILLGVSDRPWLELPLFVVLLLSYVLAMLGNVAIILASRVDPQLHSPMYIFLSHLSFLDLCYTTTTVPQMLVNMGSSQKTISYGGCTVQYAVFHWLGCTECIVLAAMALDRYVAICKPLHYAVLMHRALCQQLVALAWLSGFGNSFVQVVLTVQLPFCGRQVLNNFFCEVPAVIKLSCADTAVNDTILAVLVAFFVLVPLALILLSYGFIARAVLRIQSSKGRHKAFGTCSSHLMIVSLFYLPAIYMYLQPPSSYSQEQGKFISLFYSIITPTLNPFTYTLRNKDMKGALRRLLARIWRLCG
How it was run: as §1

OR2B2 (Homo sapiens) = target: T10, OR2B2 (Homo sapiens) (UniProt Q9GZK3)
T10 sequence (whole entry): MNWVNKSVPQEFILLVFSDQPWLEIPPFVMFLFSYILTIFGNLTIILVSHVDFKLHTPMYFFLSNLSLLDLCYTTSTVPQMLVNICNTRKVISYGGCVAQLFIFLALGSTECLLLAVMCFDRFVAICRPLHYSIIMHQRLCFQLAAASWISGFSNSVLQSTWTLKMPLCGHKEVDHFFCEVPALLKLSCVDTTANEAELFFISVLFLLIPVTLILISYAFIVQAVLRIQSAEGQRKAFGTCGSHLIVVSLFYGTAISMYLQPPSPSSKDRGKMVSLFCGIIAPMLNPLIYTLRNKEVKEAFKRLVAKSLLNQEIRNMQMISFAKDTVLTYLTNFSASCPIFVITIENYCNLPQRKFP
How it was run: as §1

OR2B6 (Homo sapiens) = target: T11, OR2B6 (Homo sapiens) (UniProt P58173)
T11 sequence (whole entry): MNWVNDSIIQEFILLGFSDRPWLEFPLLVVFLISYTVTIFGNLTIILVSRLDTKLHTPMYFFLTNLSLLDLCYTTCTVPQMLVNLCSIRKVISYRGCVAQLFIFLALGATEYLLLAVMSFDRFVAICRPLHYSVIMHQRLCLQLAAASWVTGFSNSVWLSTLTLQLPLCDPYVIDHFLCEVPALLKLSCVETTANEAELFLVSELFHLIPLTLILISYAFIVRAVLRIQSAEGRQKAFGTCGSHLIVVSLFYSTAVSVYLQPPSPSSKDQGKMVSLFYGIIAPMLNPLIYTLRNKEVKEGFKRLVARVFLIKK
How it was run: as §1

OR2BB [1] = tested on: T12, OR2BB
T12 sequence (whole entry): T9 sequence (whole entry) with V198M, G223D
How it was run: as §1

OR2BB [2] = tested on: T13, OR2BB; remark: listed apart in the source
T13 sequence (whole entry): T9 sequence (whole entry) with V198M
How it was run: as §1

OR2C1 (Homo sapiens) = target: T14, OR2C1 (Homo sapiens) (UniProt O95371)
T14 sequence (whole entry): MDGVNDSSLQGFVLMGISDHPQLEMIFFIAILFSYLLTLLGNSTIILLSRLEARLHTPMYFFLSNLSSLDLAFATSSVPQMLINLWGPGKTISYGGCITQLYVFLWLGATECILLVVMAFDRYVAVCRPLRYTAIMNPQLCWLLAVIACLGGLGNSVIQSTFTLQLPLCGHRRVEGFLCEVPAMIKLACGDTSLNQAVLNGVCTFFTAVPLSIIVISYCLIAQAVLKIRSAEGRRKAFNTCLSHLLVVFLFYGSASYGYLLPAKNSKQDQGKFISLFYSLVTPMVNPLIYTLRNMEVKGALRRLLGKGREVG
How it was run: as §1

OR2C1 = tested on: T15, OR2C1
T15 sequence (whole entry): T14 sequence (whole entry) with C149W
How it was run: as §1

OR2AJ1 (Homo sapiens) = target: T16, OR2AJ1 (Homo sapiens) (UniProt Q8NGZ0)
T16 sequence (whole entry): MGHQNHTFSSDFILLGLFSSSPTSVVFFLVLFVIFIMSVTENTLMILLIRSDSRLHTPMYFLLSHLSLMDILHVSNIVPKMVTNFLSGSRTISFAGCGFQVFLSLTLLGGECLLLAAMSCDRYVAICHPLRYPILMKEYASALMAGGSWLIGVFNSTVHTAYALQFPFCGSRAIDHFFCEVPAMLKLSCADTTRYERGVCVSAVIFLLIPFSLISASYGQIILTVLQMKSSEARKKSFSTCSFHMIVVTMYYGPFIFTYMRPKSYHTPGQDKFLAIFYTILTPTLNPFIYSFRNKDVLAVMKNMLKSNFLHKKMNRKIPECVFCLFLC
How it was run: as §1

Measured: odorant receptor agonist call;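 also: active if original authors judged signal statistically different from baseline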

CCCC(C)C(=O)OCC (centres undefined)
inactive: OR2B3 (Homo sapiens)

CCC(=O)C=CC1C(C)=CCCC1(C)C (centres undefined)
inactive: OR2B3 (Homo sapiens)

CC1=NC(C)C(C)S1 (centres undefined)
not listed: OR2AJ1 (Homo sapiens)
inactive: all other assays above

CC(=O)c1c(C)c([N+](=O)[O-])c(C(C)(C)C)c([N+](=O)[O-])c1C
not listed: OR2B3 (Homo sapiens) | OR2A7 | OR2BB [1] | OR2BB [2] | OR2C1
inactive: all other assays above

CC1CCCCCCCCCCCCC(=O)C1 (centres undefined)
not listed: OR2B3 (Homo sapiens) | OR2A7 | OR2BB [1] | OR2BB [2] | OR2C1
inactive: all other assays above

Reference: the M2OR odorant receptor database
